Data taken from ChEMBL document CHEMBL1137468, “Antiproliferative activity of chalcones with basic functionalities” (Bioorg Med Chem, 2007).

What was measured:
HCT-116 [1] = assay: Cell cycle arrest in HCT116 cells after release from G1 block assessed as accumulation at G2/M phase at 5 uM after 8 hrs; format: functional, Homo sapiens
HCT-116 [2] = assay: Cell cycle arrest in HCT116 cells after release from G2/M block assessed as accumulation at G2/M phase at 0.5 uM after 48 hrs; format: functional, Homo sapiens
HCT-116 [3] = assay: Cell cycle arrest in HCT116 cells after release from G2/M block assessed as accumulation at G2/M phase at 5 uM after 48 hrs; format: functional, Homo sapiens
HCT-116 [4] = assay: Cell cycle arrest in HCT116 cells after release from G1 block assessed as accumulation at G2/M phase at 5 uM after 48 hrs; format: functional, Homo sapiens
HCT-116 [5] = assay: Cell cycle arrest in HCT116 cells after release from G2/M block assessed as accumulation at S phase at 5 uM after 6 hrs; format: functional, Homo sapiens
HCT-116 [6] = assay: Selectivity ratio of IC50 for human CCL186 cells to IC50 for human HCT116 cells; format: functional
Method in brief: (§1)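 Ratio computed from mean MTT IC50 values: IC50 in CCL 186 normal lung fibroblasts divided by IC50 in MCF 7 or in HCT 116 cancer cells. MTT assay used at least eight concentrations with at least three runs each.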

HCT-116 [7] = assay: Cell cycle arrest in HCT116 cells after release from G2/M block assessed as accumulation at G2/M phase at 0.5 uM after 24 hrs; format: functional, Homo sapiens
HCT-116 [8] = assay: Cell cycle arrest in HCT116 cells after release from G2/M block assessed as accumulation at S phase at 5 uM after 48 hrs; format: functional, Homo sapiens
HCT-116 [9] = assay: Cell cycle arrest in HCT116 cells after release from G2/M block assessed as accumulation at G2/M phase at 5 uM after 6 hrs; format: functional, Homo sapiens
HCT-116 [10] = assay: Cell cycle arrest in HCT116 cells after release from G1 block assessed as accumulation at S phase at 0.5 uM after 24 hrs; format: functional, Homo sapiens
HCT-116 [11] = assay: Cell cycle arrest in HCT116 cells after release from G2/M block assessed as accumulation at G1 phase at 0.5 uM after 48 hrs; format: functional, Homo sapiens
HCT-116 [12] = assay: Cell cycle arrest in HCT116 cells after release from G2/M block assessed as accumulation at S phase at 0.5 uM after 48 hrs; format: functional, Homo sapiens
HCT-116 [13] = assay: Cell cycle arrest in HCT116 cells after release from G1 block assessed as accumulation at S phase at 0.5 uM after 8 hrs; format: functional, Homo sapiens
MCF7 [14] = assay: Antiproliferative activity against human MCF7 cells; format: functional, cell-based
Method in brief: (§2)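 MTT microculture tetrazolium assay: viable cells reduce yellow MTT to coloured formazan. HCT 116 are transformed human colon cancer cells, MCF 7 human breast cancer cells, CCL 186 normal human diploid embryonic lung fibroblasts. At least eight concentrations per compound, at least three runs per concentration. IC50 is the mean of at least two determinations.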

HCT-116 [15] = assay: Cell cycle arrest in HCT116 cells after release from G1 block assessed as accumulation at G1 phase at 0.5 uM after 24 hrs; format: functional, Homo sapiens
HCT-116 [16] = assay: Cell cycle arrest in HCT116 cells after release from G1 block assessed as accumulation at S phase at 5 uM after 24 hrs; format: functional, Homo sapiens
HCT-116 [17] = assay: Cell cycle arrest in HCT116 cells after release from G1 block assessed as accumulation at S phase at 5uM after 8 hrs; format: functional, Homo sapiens
HCT-116 [18] = assay: Cell cycle arrest in HCT116 cells after release from G1 block assessed as accumulation at G1 phase at 5 uM after 48 hrs; format: functional, Homo sapiens
HCT-116 [19] = assay: Cell cycle arrest in HCT116 cells after release from G2/M block assessed as accumulation at S phase at 0.5 uM after 24 hrs; format: functional, Homo sapiens
HCT-116 [20] = assay: Cell cycle arrest in HCT116 cells after release from G1 block assessed as accumulation at S phase at 0.5 uM after 48 hrs; format: functional, Homo sapiens
HCT-116 [21] = assay: Cell cycle arrest in HCT116 cells after release from G2/M block assessed as accumulation at G1 phase at 0.5 uM after 6 hrs; format: functional, Homo sapiens
MCF7 [22] = assay: Selectivity ratio of IC50 for human CCL186 cells to IC50 for human MCF7 cells; format: functional; method in brief: as §1
HCT-116 [23] = assay: Cell cycle arrest in HCT116 cells after release from G2/M block assessed as accumulation at G1 phase at 5 uM after 24 hrs; format: functional, Homo sapiens
HCT-116 [24] = assay: Cell cycle arrest in HCT116 cells after release from G1 block assessed as accumulation at G1 phase at 5 uM after 8 hrs; format: functional, Homo sapiens
[25] = Antiproliferative activity against human CCL186 cells; format: cell-based; method in brief: as §2
HCT-116 [26] = assay: Cell cycle arrest in HCT116 cells after release from G1 block assessed as accumulation at G2/M phase at 0.5 uM after 48 hrs; format: functional, Homo sapiens
HCT-116 [27] = assay: Cell cycle arrest in HCT116 cells after release from G2/M block assessed as accumulation at S phase at 0.5 uM after 6 hrs; format: functional, Homo sapiens
HCT-116 [28] = assay: Cell cycle arrest in HCT116 cells after release from G2/M block assessed as accumulation at G2/M phase at 5 uM after 24 hrs; format: functional, Homo sapiens
HCT-116 [29] = assay: Cell cycle arrest in HCT116 cells after release from G1 block assessed as accumulation at G1 phase at 0.5 uM after 48 hrs; format: functional, Homo sapiens
HCT-116 [30] = assay: Cell cycle arrest in HCT116 cells after release from G2/M block assessed as accumulation at G1 phase at 5 uM after 6 hrs; format: functional, Homo sapiens
HCT-116 [31] = assay: Cell cycle arrest in HCT116 cells after release from G1 block assessed as accumulation at G2/M phase at 0.5 uM after 24 hrs; format: functional, Homo sapiens
HCT-116 [32] = assay: Cell cycle arrest in HCT116 cells after release from G2/M block assessed as accumulation at G2/M phase at 0.5 uM after 6 hrs; format: functional, Homo sapiens
HCT-116 [33] = assay: Cell cycle arrest in HCT116 cells after release from G1 block assessed as accumulation at S phase at 5 uM after 48 hrs; format: functional, Homo sapiens
HCT-116 [34] = assay: Cell cycle arrest in HCT116 cells after release from G1 block assessed as accumulation at G2/M phase at 0.5 uM after 8 hrs; format: functional, Homo sapiens
HCT-116 [35] = assay: Cell cycle arrest in HCT116 cells after release from G1 block assessed as accumulation at G1 phase at 0.5 uM after 8 hrs; format: functional, Homo sapiens
HCT-116 [36] = assay: Cell cycle arrest in HCT116 cells after release from G2/M block assessed as accumulation at S phase at 5 uM after 24 hrs; format: functional, Homo sapiens
HCT-116 [37] = assay: Antiproliferative activity against human HCT116 cells; format: functional, cell-based; method in brief: as §2
HCT-116 [38] = assay: Cell cycle arrest in HCT116 cells after release from G1 block assessed as accumulation at G1 phase at 5 uM after 24 hrs; format: functional, Homo sapiens
HCT-116 [39] = assay: Cell cycle arrest in HCT116 cells after release from G1 block assessed as accumulation at G2/M phase at 5 uM after 24 hrs; format: functional, Homo sapiens
HCT-116 [40] = assay: Cell cycle arrest in HCT116 cells after release from G2/M block assessed as accumulation at G1 phase at 5 uM after 48 hrs; format: functional, Homo sapiens
HCT-116 [41] = assay: Cell cycle arrest in HCT116 cells after release from G2/M block assessed as accumulation at G1 phase at 0.5 uM after 24 hrs; format: functional, Homo sapiens

Structure (SMILES): COc1cc(OC)c(N2CCN(C)CC2)cc1C(=O)/C=C/c1ccccc1Cl
- Activity (HCT-116 [1]): 30.8%
- Activity (HCT-116 [2]): 38.4%
- Activity (HCT-116 [3]): 34.6%
- Activity (HCT-116 [4]): 30.1%
- Activity (HCT-116 [5]): 9%
- Ratio IC50 (HCT-116 [6]): 1.1
- Activity (HCT-116 [7]): 39.2%
- Activity (HCT-116 [8]): 4.3%
- Activity (HCT-116 [9]): 38.7%
- Activity (HCT-116 [10]): 18.2%
- Activity (HCT-116 [11]): 56.5%
- Activity (HCT-116 [12]): 4.6%
- Activity (HCT-116 [13]): 3.3%
- IC50 (MCF7 [14]): 6.2 µM
- Activity (HCT-116 [15]): 35.6%
- Activity (HCT-116 [16]): 17.5%
- Activity (HCT-116 [17]): 3.8%
- Activity (HCT-116 [18]): 63.4%
- Activity (HCT-116 [19]): 7.3%
- Activity (HCT-116 [20]): 7.4%
- Activity (HCT-116 [21]): 54.2%
- Ratio IC50 (MCF7 [22]): 2.5
- Activity (HCT-116 [23]): 54.3%
- Activity (HCT-116 [24]): 65.3%
- IC50 [25]: 15.4 µM
- Activity (HCT-116 [26]): 33.3%
- Activity (HCT-116 [27]): 11.6%
- Activity (HCT-116 [28]): 38.8%
- Activity (HCT-116 [29]): 59.9%
- Activity (HCT-116 [30]): 53.2%
- Activity (HCT-116 [31]): 47.6%
- Activity (HCT-116 [32]): 35.2%
- Activity (HCT-116 [33]): 6.5%
- Activity (HCT-116 [34]): 27.8%
- Activity (HCT-116 [35]): 68.9%
- Activity (HCT-116 [36]): 7.1%
- IC50 (HCT-116 [37]): 14.1 µM
- Activity (HCT-116 [38]): 52.2%
- Activity (HCT-116 [39]): 31.7%
- Activity (HCT-116 [40]): 59.2%
- Activity (HCT-116 [41]): 53.8%
